Results on 7 compounds are retold here after article PMC2897705 (Biochemistry, 2010).

Holding throughout (format): biochemical
Experiment [1] deals with T1, LRRK2 (Mus musculus, UniProt Q5S006). As to the kind of experiment: Radiometric TLC assay of LRRK2-catalyzed GTP hydrolysis. As to conditions: for Ki: read-out: apparent dissociation constant Ki,app. The procedure, abridged: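 LRRK2 purified from BAC-transgenic mouse brain (30 nM) starts GTP hydrolysis with GTP plus [α-33P]-GTP. Runs are in triplicate, 20 min at room temperature, stopped with 20 mM EDTA. [α-33P]-GDP is resolved on PEI-cellulose TLC (0.5 M KH2PO4, pH 3.4) and counted by scintillation. Initial velocities versus [GTP] are fitted to Michaelis–Menten.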
T1 sequence (Q5S006 whole entry): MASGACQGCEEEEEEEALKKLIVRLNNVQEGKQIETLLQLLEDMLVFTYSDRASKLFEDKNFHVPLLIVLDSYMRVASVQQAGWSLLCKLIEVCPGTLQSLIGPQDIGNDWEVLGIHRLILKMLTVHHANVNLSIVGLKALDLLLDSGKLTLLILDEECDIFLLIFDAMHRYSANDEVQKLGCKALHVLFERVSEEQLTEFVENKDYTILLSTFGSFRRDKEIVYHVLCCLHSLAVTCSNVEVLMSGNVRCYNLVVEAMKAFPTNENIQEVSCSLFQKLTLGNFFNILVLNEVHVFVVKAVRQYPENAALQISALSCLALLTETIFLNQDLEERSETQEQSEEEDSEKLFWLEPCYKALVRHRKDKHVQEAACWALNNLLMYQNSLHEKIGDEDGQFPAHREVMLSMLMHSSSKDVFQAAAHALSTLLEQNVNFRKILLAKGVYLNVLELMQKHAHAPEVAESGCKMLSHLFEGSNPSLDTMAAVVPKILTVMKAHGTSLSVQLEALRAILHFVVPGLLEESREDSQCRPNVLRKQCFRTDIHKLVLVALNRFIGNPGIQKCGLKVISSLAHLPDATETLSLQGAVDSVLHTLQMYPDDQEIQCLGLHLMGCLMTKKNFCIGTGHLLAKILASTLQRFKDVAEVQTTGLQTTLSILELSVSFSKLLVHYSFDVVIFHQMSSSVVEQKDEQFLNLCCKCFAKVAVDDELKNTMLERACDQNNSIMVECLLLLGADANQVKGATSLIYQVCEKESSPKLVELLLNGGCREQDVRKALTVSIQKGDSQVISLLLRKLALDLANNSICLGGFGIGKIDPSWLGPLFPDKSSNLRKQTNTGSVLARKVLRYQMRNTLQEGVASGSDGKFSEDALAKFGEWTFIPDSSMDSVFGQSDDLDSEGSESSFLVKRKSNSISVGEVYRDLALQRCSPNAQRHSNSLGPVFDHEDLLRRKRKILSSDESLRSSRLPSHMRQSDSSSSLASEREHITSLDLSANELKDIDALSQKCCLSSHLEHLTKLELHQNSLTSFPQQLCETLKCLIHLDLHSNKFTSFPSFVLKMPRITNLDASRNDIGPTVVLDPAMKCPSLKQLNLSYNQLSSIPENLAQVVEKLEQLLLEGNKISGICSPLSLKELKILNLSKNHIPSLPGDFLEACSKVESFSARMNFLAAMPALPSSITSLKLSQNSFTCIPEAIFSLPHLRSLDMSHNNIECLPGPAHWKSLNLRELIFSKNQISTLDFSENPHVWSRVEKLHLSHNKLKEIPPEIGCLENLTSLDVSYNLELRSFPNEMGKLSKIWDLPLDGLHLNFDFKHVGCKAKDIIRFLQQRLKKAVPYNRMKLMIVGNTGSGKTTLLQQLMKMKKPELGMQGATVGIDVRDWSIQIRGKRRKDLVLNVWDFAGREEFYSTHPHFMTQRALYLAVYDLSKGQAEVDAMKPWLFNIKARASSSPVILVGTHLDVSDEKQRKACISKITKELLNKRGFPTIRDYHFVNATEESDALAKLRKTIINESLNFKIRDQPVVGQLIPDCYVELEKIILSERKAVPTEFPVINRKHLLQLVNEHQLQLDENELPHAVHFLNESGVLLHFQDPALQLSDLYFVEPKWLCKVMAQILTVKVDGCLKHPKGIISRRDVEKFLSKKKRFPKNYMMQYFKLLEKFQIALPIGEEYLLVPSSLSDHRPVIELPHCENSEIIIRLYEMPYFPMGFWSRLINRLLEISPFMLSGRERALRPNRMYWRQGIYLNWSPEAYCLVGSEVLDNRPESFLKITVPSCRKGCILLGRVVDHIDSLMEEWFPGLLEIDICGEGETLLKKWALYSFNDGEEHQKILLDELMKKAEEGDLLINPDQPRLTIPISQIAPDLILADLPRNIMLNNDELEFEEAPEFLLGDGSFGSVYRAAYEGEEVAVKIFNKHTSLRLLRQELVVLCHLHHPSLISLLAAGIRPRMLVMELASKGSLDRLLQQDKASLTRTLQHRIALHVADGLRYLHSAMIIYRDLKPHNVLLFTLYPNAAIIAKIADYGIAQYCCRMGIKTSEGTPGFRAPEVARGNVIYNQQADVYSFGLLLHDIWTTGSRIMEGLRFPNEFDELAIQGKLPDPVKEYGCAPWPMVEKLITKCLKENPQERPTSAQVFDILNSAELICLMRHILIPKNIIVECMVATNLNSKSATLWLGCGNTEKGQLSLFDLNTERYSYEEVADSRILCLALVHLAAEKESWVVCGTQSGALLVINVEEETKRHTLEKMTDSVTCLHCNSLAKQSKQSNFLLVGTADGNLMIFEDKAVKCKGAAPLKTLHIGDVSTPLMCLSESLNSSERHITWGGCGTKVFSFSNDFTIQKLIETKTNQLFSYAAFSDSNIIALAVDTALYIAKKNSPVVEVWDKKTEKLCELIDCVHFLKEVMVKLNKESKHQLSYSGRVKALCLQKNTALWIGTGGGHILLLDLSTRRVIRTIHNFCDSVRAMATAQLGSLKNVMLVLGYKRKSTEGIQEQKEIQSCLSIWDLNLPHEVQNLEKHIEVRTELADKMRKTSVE

For experiment [2], the target named is T1, LRRK2. As to the kind of experiment: TR-FRET assay of LRRK2-catalyzed PLK-peptide phosphorylation. The procedure, abridged: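 Mouse-brain-derived LRRK2 (4 nM) phosphorylates PLK-peptide (RRRSLLE) with varied ATP. Runs are in duplicate, 4 h at room temperature, stopped with 10 mM EDTA, then 2 h with 2 nM Eu-anti-phospho-PLK before the TR-FRET read. For inhibitor studies, ATP is varied at 100 nM PLK-peptide with test compound 0–16.7 µM. Initial velocities are fitted by nonlinear least squares.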

Experiment [3] addresses T1, LRRK2. As to the kind of experiment: Radiometric assay of LRRK2-catalyzed LRRKtide phosphorylation. As to conditions: for effect of nucleotide on kinase activity: LRRKtide phosphorylation, data not shown.
Setting [4] is: 200 µM GTP, 0.5 mM ADP, 0.5 mM ATP or 1 µM PLK.

The kcat is the number of substrate molecules converted per active site and unit of time at saturation. In general, Km refers to the substrate concentration at which the rate is half of its maximum.

Turning to `Nc1ncnc2c1ncn2[C@@H]1O[C@H](COP(=O)(O)OP(=O)(O)O)[C@@H](O)[C@H]1O` [ADP], at LRRK2 [1], the “difference in dissociation constants, GTPase vs kinase reaction” value amounted to 30 fold. The “inhibition of GTPase activity” value on LRRK2 [1] (setting [4]) was “Inhibition of GTPase activity was detected”. Also, the Ki at LRRK2 [1] (200 µM GTP) was found to be 600 ± 100 µM.

For the compound `Nc1ncnc2c1ncn2[C@@H]1O[C@H](COP(=O)(O)O)[C@@H](O)[C@H]1O` [AMP], the Ki on LRRK2 [2] (read-out: Ki,e, PLK-peptide as phosphoryl acceptor) amounted to 2500 nM; on LRRK2 [3] (read-out: Ki,e, LRRKtide as phosphoryl acceptor) it was 12 µM. The “difference of Ki,e between PLK-peptide and LRRKtide reactions” value at LRRK2 [3] stood at 5 fold.

For the compound `Nc1ncnc2c1ncn2[C@@H]1O[C@H](COP(=O)(O)OP(=O)(O)OP(=O)(O)O)[C@@H](O)[C@H]1O` [ATP], at LRRK2 [1] (setting [4]), the “inhibition of GTPase activity” value is listed as “Inhibition of GTPase activity was detected”. The “KA (KATP)” value on LRRK2 [2] (ATP with PLK-peptide as phosphoryl acceptor, global fit) came out at 13 ± 2.9 µM; at LRRK2 [3] (ATP with LRRKtide as phosphoryl acceptor, global fit) it was 67 ± 6.4 µM.

As for `Nc1nc2c(ncn2[C@@H]2O[C@H](COP(=O)(O)OP(=O)(O)O)[C@@H](O)[C@H]2O)c(=O)[nH]1` [GDP], the Ki on LRRK2 [1] (200 µM GTP) worked out at 97 ± 16 µM. For the same compound, the “effect of nucleotide on kinase activity” value on LRRK2 [3] is reported as “no significant activation or inhibition of kinase activity was detected”.

In the case of `Nc1nc2c(ncn2[C@@H]2O[C@H](COP(=O)(O)O)[C@@H](O)[C@H]2O)c(=O)[nH]1` [GMP], the Ki on LRRK2 [1] (200 µM GTP) was 2900 ± 300 µM. Moreover, the “effect of nucleotide on kinase activity” value at LRRK2 [3] is “no significant activation or inhibition of kinase activity was detected”.

As to `Nc1nc2c(ncn2[C@@H]2O[C@H](COP(=O)(O)OP(=O)(O)OP(=O)(O)O)[C@@H](O)[C@H]2O)c(=O)[nH]1` [GTP], the “solvent isotope effect ^Dkcat” value on LRRK2 [1] (1 mM GTP, pH 7.4, D2O molar fraction 0.86, four experiments) came to 0.97 ± 0.04. Besides, the kcat on LRRK2 [1] (GTP hydrolysis) was 0.23 ± 0.02 s⁻¹. Moreover, the Km on LRRK2 [1] (read-out: Km (KGTP), GTP hydrolysis) was found to be 210 ± 29 µM. At LRRK2 [3], the “effect of nucleotide on kinase activity” value is “no significant activation or inhibition of kinase activity was detected”.

For the compound `CN[C@@H]1C[C@H]2O[C@@](C)([C@@H]1OC)n1c3ccccc3c3c4c(c5c6ccccc6n2c5c31)C(=O)NC4` [staurosporine], on LRRK2 [1] (data not shown), the “inhibition of GTPase activity” value was “does not inhibit GTPase activity at all”. For the same compound, the “inhibition of LRRK2 kinase activity” value against LRRK2 [2] (kinase assay not specified, data not shown) is “inhibits LRRK2 kinase activity”.
